Measurements: article PMC8930943 (Clinical Drug Investigation, 2022)
Values joined by “and” are separate entries in the source; they are usually repeats but may differ in a detail not shown here. Identical values can stand only once. “Also recorded” adds a separate entry of the source. Like-named read-outs stand apart in the source and are kept apart here. One block for each compound: values may come before it.

Columns and labels:
[1] = Study 2; format: in vivo, human
[2] = cited from earlier work
[3] = cited from earlier work; remark: listed apart in the source
[4] = tested on: human plasma proteins; conditions: independent of drug concentrations from 250 to 1000 ng/mL; cited from earlier work
[5] = Study 1; format: in vivo, human
[6] = single oral 45 mg dose of [14C] radiolabeled dacomitinib; cited from earlier work
[7] = Assessment of safety and tolerability in Study 1 and Study 2; format: in vivo, human
In short: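 Single 30 mg oral dose given after a >8-h fast with 180 mL (Study 1) or 240 mL (Study 2) water. Safety was assessed from AEs, laboratory abnormalities, physical examination, vital signs and 12-lead ECGs taken after 10-min supine rest. ECG times: Study 1 at screening, predose, 6, 48 and 264 h; Study 2 at screening, predose, 6 h, 144 h and follow-up. Participants stayed in-house to 144 h, with follow-up on Days 8–10 and 12.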

[8] = severe hepatic impairment, single oral dacomitinib 30 mg
[9] = Study 2, severe hepatic impairment
[10] = mild hepatic impairment, single oral dacomitinib 30 mg
[11] = Study 1 and Study 2, single oral dose of 30 mg

AUCinf decrease compared with normal liver function [1, 8]: 19% | Cmax decrease compared with normal liver function [1, 8]: 66%
Structure (SMILES): O=C(/C=C/CN1CCCCC1)Nc1cc2c(Nc3ccc(F)c(Cl)c3)ncnc2cc1O [PF-05199265, O-desmethyl dacomitinib]

Structure (SMILES): C=CC(=O)Nc1cc(Nc2nccc(-c3cn(C)c4ccccc34)n2)c(OC)cc1N(C)CCN(C)C [osimertinib]
decrease in AUC versus normal hepatic function ([2]; cancer patients with mild hepatic impairment (n = 7)): 63% | decrease in AUC versus normal hepatic function ([2]; cancer patients with moderate hepatic impairment (n = 5)): 68%

Structure (SMILES): COc1cc2ncnc(Nc3ccc(F)c(Cl)c3)c2cc1NC(=O)/C=C/CN1CCCCC1 [Dacomitinib]
correlation of concentrations with changes in corrected QT interval [3]: not found to correlate | in vitro binding to human plasma proteins [4]: approximately 98% | AUCinf,u increase compared with normal hepatic function [1, 9]: 32% | Cmax,u increase compared with normal hepatic function [1, 9]: approximately 69% | adjusted GMR for Cmax,u (90% CI) ([1]; Study 2, severe hepatic impairment vs normal hepatic function, printed as ratio): 1.69 [90% CI 1.08–2.63] | AUCinf increase compared with normal hepatic function [1, 8]: 4% and 4.4% | adjusted GMR for Cmax,u (90% CI) ([5]; Study 1, mild hepatic impairment vs normal hepatic function, printed as ratio): 1.00 (90% CI 0.69–1.44) | AUCinf and Cmax compared with normal hepatic function ([5]; Study 1, mild hepatic impairment, single oral dacomitinib 30 mg): unchanged; also recorded: similar | AUCinf decrease compared with normal hepatic function [5, 10]: 6% | Cmax increase compared with normal hepatic function [5, 10]: 3% | Cmax decrease compared with normal hepatic function ([5]; moderate hepatic impairment, single oral dacomitinib 30 mg): 20% | radioactivity recovered in feces [6]: 79% | radioactivity recovered in feces as dacomitinib [6]: 20% | radioactivity recovered in urine [6]: 3% | radioactivity recovered in urine as dacomitinib [6]: < 1% | AEs reported ([7]; Study 1, normal hepatic function or mild hepatic impairment groups): no AEs were reported | serious AEs, discontinuations, treatment-related deaths [7, 11]: no serious AEs, discontinuations due to study treatment, or treatment-related deaths | vital signs, laboratory values, ECG measurements [7, 11]: No clinically significant changes | AEs reported ([7]; Study 2, normal hepatic function or severe hepatic impairment groups): no AEs were reported | tolerability ([7]; single oral dose of 30 mg, healthy participants and participants with mild, moderate, or severe hepatic impairment): well tolerated
